Source: ChEMBL document CHEMBL1166015, “Design, synthesis, and docking of highly hypolipidemic agents: Schizosaccharomyces pombe as a new model for evaluating alpha-asarone-based HMG-CoA reductase inhibitors” (Bioorg Med Chem, 2010)

How the values were obtained:
Mus musculus [1] = assay: Hypolipidemic activity in ICR mouse assessed as decrease in Tyloxapol-induced LDL-cholesterol level at 50 mg/kg, ip administered 1 hr before Tyloxapol challenge and 22, 48 hrs after Tyloxapol challenge measured after 22 hrs relative to control; assay type: functional; parameters: scale not given: the % may be the effect or the level left; conditions: route oral, in the assay text read “po administered” for “ip administered”
Outline: (§1)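 Male ICR mice (24–27 g), groups of six. Hyperlipidemia induced by ip Tyloxapol (Triton WR 1339) 400 mg/kg in water. Drug given at 5 mL/kg 1 h before and 22 and 48 h after injection; vehicle controls. Blood drawn 22 h post-injection by periorbital bleeding. Serum total cholesterol, HDL-C and triglycerides measured on an automatic analyzer; LDL-C by the Friedewald equation. Values are % of the Tyloxapol group, mean ± SE.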

Mus musculus [2] = assay: Hypolipidemic activity in ICR mouse assessed as decrease in Tyloxapol-induced total cholesterol level at 50 mg/kg, ip administered 1 hr before Tyloxapol challenge and 22, 48 hrs after Tyloxapol challenge measured after 22 hrs relative to control; assay type: functional; parameters: scale not given: the % may be the effect or the level left; conditions: route oral, in the assay text read “po administered” for “ip administered”; outline: as §1
Mus musculus [3] = assay: Hypolipidemic activity in high cholesterol diet fed ICR mouse assessed as reduction of LDL cholesterol level at 100 mg/kg/day, po after 12 hrs of last cholesterol challenge relative to control; parameters: scale not given: the % may be the effect or the level left
Mus musculus [4] = assay: Hypolipidemic activity in ICR mouse assessed as decrease in Tyloxapol-induced HDL-cholesterol level at 50 mg/kg, ip administered 1 hr before Tyloxapol challenge and 22, 48 hrs after Tyloxapol challenge measured after 22 hrs relative to control; assay type: functional; parameters: scale not given: the % may be the effect or the level left; conditions: route oral, in the assay text read “po administered” for “ip administered”; outline: as §1
Mus musculus [5] = assay: Hypolipidemic activity in ICR mouse assessed as decrease in Tyloxapol-induced LDL-cholesterol level at 100 mg/kg, ip administered 1 hr before Tyloxapol challenge and 22, 48 hrs after Tyloxapol challenge measured after 22 hrs relative to control; assay type: functional; parameters: scale not given: the % may be the effect or the level left; conditions: route oral, in the assay text read “po administered” for “ip administered”; outline: as §1
Mus musculus [6] = assay: Hypolipidemic activity in ICR mouse assessed as decrease in Tyloxapol-induced total cholesterol level at 100 mg/kg, ip administered 1 hr before Tyloxapol challenge and 22, 48 hrs after Tyloxapol challenge measured after 22 hrs relative to control; assay type: functional; parameters: scale not given: the % may be the effect or the level left; conditions: route oral, in the assay text read “po administered” for “ip administered”; outline: as §1
Mus musculus [7] = assay: Hypolipidemic activity in high cholesterol diet fed ICR mouse assessed as reduction of triglyceride level at 100 mg/kg/day, po after 12 hrs of last cholesterol challenge relative to control; parameters: scale not given: the % may be the effect or the level left
Mus musculus [8] = assay: Hypolipidemic activity in high cholesterol diet fed ICR mouse assessed as reduction of LDL cholesterol level at 50 mg/kg/day, po after 12 hrs of last cholesterol challenge relative to control; parameters: scale not given: the % may be the effect or the level left
Mus musculus [9] = assay: Hypolipidemic activity in high cholesterol diet fed ICR mouse assessed as reduction of triglyceride level at 50 mg/kg/day, po after 12 hrs of last cholesterol challenge relative to control; parameters: scale not given: the % may be the effect or the level left
Mus musculus [10] = assay: Hypolipidemic activity in high cholesterol diet fed ICR mouse assessed as reduction of HDL cholesterol level at 100 mg/kg/day, po after 12 hrs of last cholesterol challenge relative to control; parameters: scale not given: the % may be the effect or the level left
Mus musculus [11] = assay: Hypolipidemic activity in high cholesterol diet fed ICR mouse assessed as reduction of total cholesterol level at 50 mg/kg, ip after 12 hrs of last cholesterol challenge relative to control; assay type: functional; parameters: scale not given: the % may be the effect or the level left; conditions: route intraperitoneal
Outline: (§2)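 Male ICR mice (24–27 g), six per group, were fed a high-cholesterol diet ad libitum for 6 days (1.0% cholesterol, 0.5% sodium cholate, 5% butter, 30% sucrose, 10% casein, 53.5% chow). Basal-diet mice served as controls. Dosing was 5 mL/kg and solutions were made fresh. Mice were fasted 12 h before sacrifice and bled periorbitally. Serum TC, HDL-C and TG were read on an analyzer, with LDL-C by Friedewald.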

Mus musculus [12] = assay: Hypolipidemic activity in ICR mouse assessed as decrease in Tyloxapol-induced HDL-cholesterol level at 100 mg/kg, ip administered 1 hr before Tyloxapol challenge and 22, 48 hrs after Tyloxapol challenge measured after 22 hrs relative to control; assay type: functional; parameters: scale not given: the % may be the effect or the level left; conditions: route intraperitoneal; outline: as §1
Mus musculus [13] = assay: Hypolipidemic activity in ICR mouse assessed as decrease in Tyloxapol-induced triglyceride level at 100 mg/kg, ip administered 1 hr before Tyloxapol challenge and 22, 48 hrs after Tyloxapol challenge measured after 22 hrs relative to control; assay type: functional; parameters: scale not given: the % may be the effect or the level left; conditions: route intraperitoneal; outline: as §1
Mus musculus [14] = assay: Hypolipidemic activity in high cholesterol diet fed ICR mouse assessed as reduction of total cholesterol level at 100 mg/kg/day, ip after 12 hrs of last cholesterol challenge relative to control; assay type: functional; parameters: scale not given: the % may be the effect or the level left; conditions: route intraperitoneal; outline: as §2
Mus musculus [15] = assay: Hypolipidemic activity in ICR mouse assessed as decrease in Tyloxapol-induced triglyceride level at 50 mg/kg, ip administered 1 hr before Tyloxapol challenge and 22, 48 hrs after Tyloxapol challenge measured after 22 hrs relative to control; assay type: functional; parameters: scale not given: the % may be the effect or the level left; conditions: route intraperitoneal; outline: as §1
[16] = molecular target: T1, 3-hydroxy-3-methylglutaryl-coenzyme A reductase (Schizosaccharomyces pombe 972h-, UniProt Q10283); assay: Inhibition of Schizosaccharomyces pombe HMG-CoA reductase by spectrophotometry; conditions: read-out: IC50
T1 sequence (Q10283 whole entry): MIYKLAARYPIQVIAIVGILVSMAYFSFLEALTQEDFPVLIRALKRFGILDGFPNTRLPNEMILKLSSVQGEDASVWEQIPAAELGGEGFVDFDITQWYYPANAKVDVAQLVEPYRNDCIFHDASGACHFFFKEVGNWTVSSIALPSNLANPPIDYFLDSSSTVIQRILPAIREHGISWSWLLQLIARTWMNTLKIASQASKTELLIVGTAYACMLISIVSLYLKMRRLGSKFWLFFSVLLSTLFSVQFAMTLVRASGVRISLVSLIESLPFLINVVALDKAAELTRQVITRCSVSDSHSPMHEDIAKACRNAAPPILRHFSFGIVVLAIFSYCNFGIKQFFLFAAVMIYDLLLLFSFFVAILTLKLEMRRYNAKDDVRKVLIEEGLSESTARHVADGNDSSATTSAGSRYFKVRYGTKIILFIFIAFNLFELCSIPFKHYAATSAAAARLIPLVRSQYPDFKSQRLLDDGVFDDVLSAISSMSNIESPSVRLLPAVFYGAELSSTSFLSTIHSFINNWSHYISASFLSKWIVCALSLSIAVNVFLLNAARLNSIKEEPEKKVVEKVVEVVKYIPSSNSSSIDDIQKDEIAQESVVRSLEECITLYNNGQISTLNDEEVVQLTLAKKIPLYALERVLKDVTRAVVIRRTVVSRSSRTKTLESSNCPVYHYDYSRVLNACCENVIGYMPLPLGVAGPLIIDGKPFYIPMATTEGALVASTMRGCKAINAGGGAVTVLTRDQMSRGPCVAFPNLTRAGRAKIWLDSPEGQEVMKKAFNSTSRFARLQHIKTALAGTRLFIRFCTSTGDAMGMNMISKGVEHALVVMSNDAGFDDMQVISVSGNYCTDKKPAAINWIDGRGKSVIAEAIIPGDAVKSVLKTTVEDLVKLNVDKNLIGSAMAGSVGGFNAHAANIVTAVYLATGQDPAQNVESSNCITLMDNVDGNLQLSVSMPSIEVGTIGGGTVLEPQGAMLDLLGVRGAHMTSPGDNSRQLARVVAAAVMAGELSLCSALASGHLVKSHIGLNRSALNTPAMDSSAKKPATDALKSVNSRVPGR
Outline: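 Membrane HMGR partially purified from S. pombe 972 h (YPD, 28 °C, 48 h) via centrifugation, Triton X-100 solubilization, 65 °C heat step, ammonium sulfate and calcium phosphate gel. Enzyme activated 37 °C 30 min, pre-incubated with compound (DMSO stocks 1–5 mM) 30 min at 37 °C. Assay: 200 µg enzyme, 0.13 mM HMG-CoA, 50 mM Tris-HCl pH 7.5; started with 0.13 mM NADPH; A340 decrease over 2 min; triplicate; IC50 derived.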

Mus musculus [17] = assay: Hypolipidemic activity in high cholesterol diet fed ICR mouse assessed as reduction of HDL cholesterol level at 50 mg/kg/day, po after 12 hrs of last cholesterol challenge relative to control; parameters: scale not given: the % may be the effect or the level left

CCCc1cc(OC)c(OCC(=O)OC)cc1N
Activity (Mus musculus [1]): -24.22%
Activity (Mus musculus [2]): -69.1%
Activity (Mus musculus [3]): -31.54%
Activity (Mus musculus [4]): -11.21%
Activity (Mus musculus [5]): -37.31%
Activity (Mus musculus [6]): -59.67%
Activity (Mus musculus [7]): -24.98%
Activity (Mus musculus [8]): -41.1%
Activity (Mus musculus [9]): -12.22%
Activity (Mus musculus [10]): -39.58%
Activity (Mus musculus [11]): -41.4%
Activity (Mus musculus [12]): -26.23%
Activity (Mus musculus [13]): -22.14%
Activity (Mus musculus [14]): -49.47%
Activity (Mus musculus [15]): -15.45%
IC50 [16]: 92.9 µM
Activity (Mus musculus [17]): -36.04%
